Assay results from publication PMC3165084 (Leukemia, 2011).
Several values for one entry are separate records, joined by “and”; a condition that tells them apart may be missing. Equal entries are not always repeated. Marks after values point to notes of the source that are not given here.

How the values were obtained:
advanced cancer = details: 5-day, every 12 hour dosing; highest dose level 1300 mg twice daily for five days; ref [4]; cited from earlier work
[1] = tested on: myeloid and lymphoid leukemias; details: ref [2], cited from earlier work
[2] = tested on: patients with acute myeloid leukemia (AML); experiment: Phase 1 dose escalation, week-on week-off oral tipifarnib: toxicity, DLT and MTD; assay type: in vivo, human
How it was run: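 Adult patients with AML (M3 excluded) received oral test compound twice daily on days 1–7 and 15–21 of 28-day cycles in 3+3 cohorts. AEs were graded by NCI CTCAE v3.0 from clinic review and patient diaries. DLT was any possibly drug-related […] nonhematologic toxicity (excluding palliated GI events and corrected electrolytes), or non-reversible grade 4 hematologic toxicity without blasts. MTD was ≤1 of 6 with DLT in cycle 1.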

[3] = tested on: previously untreated AML or MDS; details: 600 mg bid, 21 day schedule, older patients with previously untreated AML or MDS; ref [5]; cited from earlier work
[4] = tested on: acute myeloid leukemia (AML); experiment: Phase 1 dose escalation: clinical response; assay type: in vivo, human
How it was run: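 Bone marrow aspiration and biopsy were done within two weeks before therapy and repeated on days 26–28 of each 28-day cycle. Blood counts were taken at least weekly. Response was scored by International Working Group criteria. Intra-patient escalation was allowed if no CR after cycle 1. Patients without PR or clinical improvement after 6 cycles were deemed treatment failures.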

farnesyl transferase = details: correlative studies in patients; ref [6]–[8]; cited from earlier work
solid tumor = details: 900 mg bid dose level, week-on, week-off; ref [7]; cited from earlier work
MDS = details: above 400 mg bid, 21-day bid dosing; ref [6]; cited from earlier work
[5] = Plasma pharmacokinetics of tipifarnib, LCMS/MS, non-compartmental analysis; assay type: in vivo, human
[6] = 1200 mg bid, Subsequent courses
[7] = AUC12h Day 5 / AUC12h Day 1, 1400 mg bid
[8] = Day 1, 1200 mg, plasma, individual subjects 4-10

Cn1cncc1[C@@](N)(c1ccc(Cl)cc1)c1ccc2c(c1)c(-c1cccc(Cl)c1)cc(=O)n2C [tipifarnib, Tipifarnib]
protocol-defined maximum tolerated dose (MTD) (advanced cancer): not achieved
response at lowest dose level ([1]; 100 mg bid, 21-day continuous dosing): a CR at the lowest dose level
overall response rate ([1]; 34 patients, 21-day continuous dosing schedule): 29%
# DLTs ([2]; 400 mg bid): 1
DLT descriptions ([2]; 400 mg bid): hepatic
# DLTs ([2]; 1200 mg bid): 1
DLT descriptions ([2]; 1200 mg bid): renal
ALT, SGPT toxicity, Grade 2 ([2]; 1200 mg bid, Course 1): 2
Anorexia, Grade 2 ([2]; 1200 mg bid, Course 1): 2
Bilirubin toxicity, Grade 2 ([2]; 1200 mg bid, Course 1): 2
Creatinine toxicity, Grade 2 ([2]; 1200 mg bid, Course 1): 2
Creatinine toxicity, Grade 3 ([2]; 1200 mg bid, Course 1): 1
Dehydration, Grade 2 ([2]; 1200 mg bid, Course 1): 1
Fatigue, Grade 2 ([2]; 1200 mg bid, Course 1): 3
Hypoalbuminemia, Grade 2 ([2]; 1200 mg bid, Course 1): 2
Nausea, Grade 2 ([2]; 1200 mg bid, Course 1): 1
Nausea, Grade 3 ([2]; 1200 mg bid, Course 1): 1
Rash / desquamination, Grade 2 ([2]; 1200 mg bid, Course 1): 1
Vomiting, Grade 2 ([2]; 1200 mg bid, Course 1): 2
ALT, SGPT toxicity, Grade 3 [2, 6]: 1
AST, SGOT toxicity, Grade 2 [2, 6]: 1
Anorexia, Grade 2 [2, 6]: 1
Ataxia, Grade 3 [2, 6]: 1
Bilirubin toxicity, Grade 2 [2, 6]: 1
Constipation, Grade 2 [2, 6]: 1
Creatinine toxicity, Grade 2 [2, 6]: 3
Fatigue, Grade 3 [2, 6]: 2
Febrile neutropenia, Grade 3 [2, 6]: 1
Hyperglycemia, Grade 2 [2, 6]: 2
Hypoalbuminemia, Grade 2 [2, 6]: 2
Nausea, Grade 2 [2, 6]: 2
Restless leg syndrome, Grade 2 [2, 6]: 1
Syncope (fainting), Grade 3 [2, 6]: 1
Vomiting, Grade 2 [2, 6]: 2
Weight loss, Grade 2 [2, 6]: 1
# DLTs ([2]; 1400 mg bid): 2
DLT descriptions ([2]; 1400 mg bid): renal
# DLTs ([2]; 1600 mg bid): 2 ^*
DLT descriptions ([2]; 1600 mg bid): hepatic, renal ^*
maximum tolerated dose (MTD) ([2]; oral twice daily, days 1–7 and 15–21 of each 28-day cycle, first-cycle DLT): 1200 mg bid
partial response, patients [3]: 10%
Responses ([4]; 800 mg bid): 1 CMML patient cleared leukemic blasts
marrow blasts, change ([4]; 800 mg bid, one patient, over 3 cycles): from 36% to 10%
Responses ([4]; 1000 mg bid): 1 CR went to transplant
Responses ([4]; 1200 mg bid): 2 CRs, 1 marrow response (from 50%-7% blasts)
duration of CR ([4]; 1200 mg bid, individual CR patients): one month
Responses ([4]; 1400 mg bid): minor responses
decrease of bone marrow blasts ([4]; 1400 mg bid, two patients): ≥ 50%
complete remissions (CR) seen ([4]; all dose levels, 44 patients, 1000 mg and 1200 mg bid): 3
complete responses in expansion group ([4]; expansion group, 7 patients at MTD 1200 mg bid): no complete responses
formal responses ([4]; lower dose levels (below 1000 mg bid)): No formal responses
duration of farnesyl transferase inhibition after administration (farnesyl transferase): seven days
DLT (solid tumor): grade 3 fatigue
dose limiting toxicities (MDS): headache, fatigue, confusion, and vision changes
Accumulation Index, median ([5]; AUC12h Day 5 / AUC12h Day 1, 1200 mg bid): 1.2 and 1.23
Accumulation Index ([5]; AUC12h Day 5 / AUC12h Day 1, 1200 mg bid, individual subjects 4-10): 1.23 and 0.91 and 2.40 and 1.55
Accumulation Index, high [5, 7]: 1.37
Accumulation Index, low [5, 7]: 0.97
Accumulation Index, median [5, 7]: 1.17
Accumulation Index ([5]; AUC12h Day 5 / AUC12h Day 1, 1400 mg bid, individual subjects 1-3): 1.37 and 0.97
Cmin, high ([5]; Day 1, 1200 mg, plasma): 402 ng/mL
Cmin, low ([5]; Day 1, 1200 mg, plasma): 82 ng/mL
Cmin, median ([5]; Day 1, 1200 mg, plasma): 166 ng/mL
AUC12h [5, 8]: 3905 ng·h/mL
Cmax [5, 8]: 804 ng/mL and 1180 ng/mL and 479 ng/mL and 2300 ng/mL
